Bioassay records as filed in PubChem.
Rows were chosen to be rich in hits. Some 4.5% of all compounds tested hit in one or more screens of this group.
TAAR1 antag: antagonists of human TAAR1 | Q96RJ0 | CHO RD-HGA16 TAAR1, Fluo-8 calcium fluorescence, antagonist | inhibition, % at 3 µM | 1.5% of 360,000 active | AID 624466;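 active = inhibition above a per-plate cutoff, the mean inhibition of test compounds on that plate plus 3 SD, cut at about 49% in these data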;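 also: 0% = DMSO plus EC80 beta-PEA response and 100% = DMSO alone without agonist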
Target sequence (Q96RJ0 whole entry, looked up): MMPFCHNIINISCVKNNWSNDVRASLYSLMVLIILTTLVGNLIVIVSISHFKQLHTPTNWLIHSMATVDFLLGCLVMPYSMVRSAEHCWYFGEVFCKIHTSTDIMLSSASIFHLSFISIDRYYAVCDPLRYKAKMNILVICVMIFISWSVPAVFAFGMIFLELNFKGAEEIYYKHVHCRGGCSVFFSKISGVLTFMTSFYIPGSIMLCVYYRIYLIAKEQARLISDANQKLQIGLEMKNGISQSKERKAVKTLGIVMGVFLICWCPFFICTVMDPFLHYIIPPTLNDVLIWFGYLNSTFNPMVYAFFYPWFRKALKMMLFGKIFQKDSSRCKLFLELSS
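Test system – hTAAR1-expressing CHO RD-HGA16 cells, Gα16-coupled · Also added – β-PEA at EC80 concentration, post-compound challenge · Compound – 3 µM, single point · Incubation – dye loading 75 min at 37 °C, then 30 min room temperature · Measured by – Fluo-8 intracellular calcium dye fluorescence, real-time kinetic reads · Benchmarks – vehicle and agonist controls · Replicates – singlicate, one well per test compound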
CHO parental Ca: counter-screen: ATP calcium response change in parental CHO cells. parental CHO-K1, ATP-induced calcium, Fluo-8 fluorescence. inhibition, % at 5.6 µM. 0.63% of 330,000 active. AID 463079;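 active = inhibition above that plate's mean sample inhibition plus 3 SD, cut at about 26% in these data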;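 also: 0% = ATP-challenged DMSO wells and 100% = DMSO wells without ATP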
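Test system: parental CHO cells; detection: calcium-sensitive Fluo-8 fluorescence; evaluation: percent inhibition of calcium signal; also added: ATP as calcium-mobilizing challenge; repeats: one well per compound; control set: ATP-challenged DMSO wells low, unchallenged DMSO wells high; compound: single nominal dose of 5.6 µM per compound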
OX1R antag-1: blocks the human orexin 1 receptor; O43613; CHO/OX1R cells, Fluo-8 calcium fluorescence, orexin A; inhibition, % at 5 µM; 0.43% of 330,000 active;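 active = inhibition above its plate's threshold, mean inhibition of all tested compounds on the plate plus 3 SD, cut at about 37% in these data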;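 also: 0% = orexin A challenge wells and 100% = SB-334867-A antagonist wells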
GPR7 antagonist: antagonists of human GPR7 (neuropeptides B/W receptor 1); GPR7-expressing cells, fluorescence antagonist assay; inhibition, % at 4.4 µM; 1.1% of 290,000 active; in the data active = inhibition above about 16%, passing the limit was not always enough;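 also: cells stimulated with the agonist NPW; 0% = agonist with vehicle and 100% = vehicle without agonist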
OX1R antag-2: OX1R (human) antagonism; inhibition, % at 6.6 µM; AID 485270; OX1R-expressing cells, FRET antagonist read-out; 1.8% of 330,000 active; O43613; in the data active = inhibition mostly above about 38%, no sharp cut-off; inactive = mostly below about 40%;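 also: 0% = agonist challenge alone and 100% = reference antagonist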
TAAR1 agonist: human TAAR1 agonism; CHO RD-HGA16 TAAR1, Fluo-8 calcium fluorescence; vehicle wells 0%, saturating PEA agonist 100%; activation, % at 3 µM; Q96RJ0; 0.99% of 360,000 active;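 active = activation above the mean activation of all test compounds in the run plus 3 SD, cut at about 38% in these data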
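Signal – calcium-sensitive Fluo-8 signal, excitation 470-495, emission 515-575 nm · System – RD-HGA16 (CHO) cells co-expressing Gα16 and hTAAR1 · Incubation – 17-24 h seeding, 75 min 37 °C dye, 30 min RT · Compound dosing – 3 µM single concentration · Repeats – no replicates (n 1)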
Active calls of the source: *; . = no result given.

SMILES | TAAR1 antag | CHO parental Ca | OX1R antag-1 | GPR7 antagonist | OX1R antag-2 | TAAR1 agonist
COc1cccc(NC(=O)Cn2nnc(C(=O)Nc3cc(Cl)ccc3OC)c2N)c1 | -5.0 | 3.7 | -4.2 | -1.8 | 9.9 | 2.2
N#Cc1cccc(C=C(C(=O)c2ccccc2)c2ccccc2)c1 | 31.7 | . | . | . | . | -0.5
O=C(OCc1nnc(-c2ccccc2)o1)c1ccc([N+](=O)[O-])s1 | 13.9 | -3.7 | 2.4 | . | 46.9* | 5.8
COc1ccccc1NC(=O)Cn1c([N+](=O)[O-])cnc1C | -8.7 | 6.7 | 0.8 | 2.3 | 1.9 | 0.4
O=C(Cn1cnc2ccccc2c1=O)N1CCN(c2ccccc2)CC1 | -1.9 | -11.1 | -35.5 | -10.2 | 21.3 | 9.1
COCc1cc(N2CCNC[C@H]2C)ccc1N1C[C@@H](C)O[C@@H](C)C1 | -4.1 | . | . | . | . | 1.4
Cc1ccc(C)c(-n2c3nc(=O)n(C)c(=O)c-3cc3ccccc32)c1 | -44.4 | -14.9 | -24.4 | -18.9 | 63.0* | 1.4
O=C(N/N=C/c1ccccn1)c1ccc(NC(=O)c2cccc([N+](=O)[O-])c2)cc1 | -1.4 | -5.5 | -10.9 | -4.6 | 31.3 | 3.3
Cc1cc(SCC(=O)Nc2cccc(S(=O)(=O)NC3=NCCCCC3)c2)nc2ccccc12 | 49.0* | -0.3 | -20.8 | 1.6 | 47.2 | 10.9
COc1ccc(C(=O)CSc2nnc(-c3cc4ccccc4cc3O)n2Cc2ccco2)cc1 | 31.1 | -20.7 | 6.1 | 13.6 | 53.3* | 2.0
Cc1ccc(OCc2cc(C(=O)NCc3cc(F)ccc3C)no2)cn1 | -1.0 | . | . | 18.9 | . | 20.3
CC1CCC(NC(=O)CCCn2sc3ccccc3c2=O)CC1 (stereo not drawn) | -11.4 | -14.9 | -24.2 | 15.9 | 19.4 | -0.5
CC1(C)C=Cc2c(ccc3c2OC[C@H](c2ccc(O)cc2O)C3)O1 | 2.2 | 79.2* | 51.9* | . | 0.1 | 16.6
Cc1cc(CNC[C@H]2O[C@@H](n3cnc4c(N)ncnc43)[C@H](O)[C@@H]2O)no1 | -15.8 | . | . | . | . | -0.3
N#CC1=C(N)NC(SCc2ccc(Cl)cc2)=C(C#N)C12CCCCC2 | 61.7* | 46.9* | 54.3* | 7.3 | 25.0 | 21.6
COc1ccc(CNC(=O)c2ccccc2SCC(=O)N2CCCC2)cc1OC | -9.8 | -6.5 | -7.8 | . | 4.5 | 5.2
CCOc1cc(OCC)cc(C(=O)N2CCC[C@@H]2C(=O)N2CCC[C@@H]2C(=O)NCc2cccc(OC)c2)c1 | -9.5 | . | . | . | . | -0.7
COc1ccc(CNC(=O)N2[C@H]3CC[C@@H]2C=C(c2ccc(F)cc2OCc2ccccc2)C3)cc1OC | 49.0* | . | . | . | . | 8.0
C/C(=N\Nc1ccc([N+](=O)[O-])cc1)c1ccc(-n2nncc2C)cc1 | 56.6* | -5.8 | -15.5 | -0.4 | 15.5 | 15.3
COc1cccc(CNc2ccc3[nH]c(=O)[nH]c3c2)c1OCc1ccc(F)cc1 | 50.1* | . | . | -4.5 | . | 6.6
CCc1nc(N)nc(N)c1-c1ccc(N(C)Cc2ccccc2)c([N+](=O)[O-])c1 | 75.8* | . | . | . | . | 38.7*
COc1ccc(C(OCC(O)CNCCc2ccc(S(N)(=O)=O)cc2)c2ccc(OC)cc2)cc1 (stereo not drawn) | -6.7 | 0.0 | -19.3 | 16.7 | 5.3 | 3.2
COc1ccc(-c2ccc3c(=O)cc(-c4ccsc4)oc3c2)cn1 | 11.8 | -16.2 | 13.9 | . | 63.1* | 3.7
O=C(N/N=C/c1ccc([N+](=O)[O-])s1)C(O)c1ccccc1 (stereo not drawn) | 9.6 | -6.2 | -4.7 | -6.2 | 56.1* | 0.3
COc1ccc(C(=O)Nc2cc(C(=O)c3ccccc3)c(C)oc2=O)cc1 | 5.3 | -11.4 | -8.5 | -11.1 | 7.5 | 37.0
CC(=O)Nc1c([N+](=O)[O-])cc(C)c(Cl)c1[N+](=O)[O-] | -12.7 | -3.3 | -9.8 | -0.2 | 23.1 | 8.7
Cc1cc(C(=O)OCC(=O)NC(=O)c2cccn2C)c2ccccc2n1 | -2.4 | 44.8* | -12.7 | -19.8 | 25.1 | 1.9
CCCCC(C(=O)NC1CCCC1)N(C(=O)c1snc(C(N)=O)c1N)c1ccc(OCC)cc1 (stereo not drawn) | -34.3 | -18.8 | -32.4 | -7.3 | 10.1 | -0.7
Cc1ccc(C(=O)N2NC(c3ccc(F)cc3)C3C(=O)N(c4ccc(C)c(C)c4)C(=O)C32)cc1 (stereo not drawn) | 5.0 | -1.2 | 2.3 | -5.8 | 2.5 | 37.7*
